Activity calls are given as the source filed them.
Tests used:
[1] = tested on: Bacillus subtilis; experiment: Antimicrobial activity against Bacillus subtilis at 100 ug/disc by standard disc dassay; assay type: functional
[2] = tested on: Escherichia coli; experiment: Antimicrobial activity against Escherichia coli at 100 ug/disc by standard disc dassay; assay type: functional
[3] = tested on: MDA-MB-231; experiment: Cytotoxicity against human MDA-MB-231 cells assessed as reduction in cell viability up to 10 uM by Cell-Titer Glo assay; assay type: functional, cell-based
How it was run: (§1)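 Viability read by CellTiter-Glo: reagent added 1:1 to the well medium, plates kept in foil and shaken 2 min at room temperature, paused 2 min, then shaken 2 min more, and luminescence measured. Compounds were tested at concentrations up to 10 μM. Sphaeropsidin A served as positive control and a DMSO blank as negative control.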

[4] = tested on: D453 (Homo sapiens); experiment: Cytotoxicity against human D453 cells assessed as reduction in cell viability up to 10 uM by Cell-Titer Glo assay
[5] = tested on: Cryptococcus neoformans; experiment: Antimicrobial activity against Cryptococcus neoformans at 100 ug/disc by standard disc dassay; assay type: functional
[6] = tested on: Candida albicans; experiment: Antimicrobial activity against Candida albicans at 100 ug/disc by standard disc dassay; assay type: functional
[7] = tested on: Staphylococcus aureus; experiment: Antimicrobial activity against Staphylococcus aureus at 100 ug/disc by standard disc dassay; assay type: functional
[8] = tested on: GLI56; experiment: Cytotoxicity against human GLI56 cells assessed as reduction in cell viability up to 10 uM by Cell-Titer Glo assay; assay type: functional, cell-based; how it was run: as §1

Measured: Activity

COC(=O)c1cc(OC)cc(O)c1C(=O)c1cc(C(C)=O)c(O)c(C(=O)c2c(O)cc(OC)cc2C(=O)OC)c1
inactive: [1] | [2] | [3] | [4] | [5] | [6] | [7] | [8]

COC(=O)c1cc(OC)cc(O)c1C(=O)c1cc(C(C)=O)c2oc3cc(OC)cc(C(=O)OC)c3c(=O)c2c1
inactive: [1] | [2] | [3] | [4] | [5] | [6] | [7] | [8]

COC(=O)c1cc(OC)cc(O)c1C1=C2CC3(COc4cc(OC)cc(C(=O)OC)c4C3=O)C(=O)C(C(C)=O)=C2C=C(C)O1 (centres undefined)
inactive: [1] | [2] | [3] | [4] | [5] | [6] | [7] | [8]
